Experimental data: ChEMBL document CHEMBL2434944, “Novel acetamidothiazole derivatives: synthesis and in vitro anticancer evaluation” (Eur J Med Chem, 2013)

Key:
RXF 393 = assay: Growth inhibition of human RXF393 cells assessed as cell growth at 10^-5 M after 48 hrs by sulforhodamine B assay relative to control; assay type: functional; conditions: RXF 393, 48 h, read-out: Activity
Outline: (§1)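 NCI-60 single-dose screen at 10^-5 M. Cells grown in RPMI 1640 with 5% FBS and 2 mM L-glutamine, plated at 5,000–40,000 cells/well according to doubling time, and preincubated 24 h at 37°C, 5% CO2. Compound dissolved in DMSO and added. Exposure 48 h. Adherent cells fixed with cold TCA (10% final), suspension cells with 16% final TCA. Read-out is 0.4% SRB staining, dye solubilised in 10 mM Tris, absorbance at 515 nm. Percent growth is calculated against the time-zero plate and untreated control.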

SF-539 = assay: Growth inhibition of human SF539 cells assessed as cell growth at 10^-5 M after 48 hrs by sulforhodamine B assay relative to control; assay type: functional; conditions: SF-539, 48 h, read-out: Activity; outline: as §1
IGROV-1 = assay: Growth inhibition of human IGROV1 cells assessed as cell growth at 10^-5 M after 48 hrs by sulforhodamine B assay relative to control; assay type: functional; conditions: IGROV-1, 48 h, read-out: Activity; outline: as §1
SK-MEL-5 = assay: Growth inhibition of human SK-MEL-5 cells assessed as cell growth at 10^-5 M after 48 hrs by sulforhodamine B assay relative to control; assay type: functional; conditions: SK-MEL-5, 48 h, read-out: Activity; outline: as §1
SK-MEL-28 = assay: Growth inhibition of human SK-MEL-28 cells assessed as cell growth at 10^-5 M after 48 hrs by sulforhodamine B assay relative to control; assay type: functional; conditions: SK-MEL-28, 48 h, read-out: Activity; outline: as §1
UACC-62 = assay: Growth inhibition of human UACC62 cells assessed as cell growth at 10^-5 M after 48 hrs by sulforhodamine B assay relative to control; assay type: functional; conditions: UACC-62, 48 h, read-out: Activity
Outline: (§2)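 NCI-60 single-dose screen, 10^-5 M final. Cells grown in RPMI 1640 with 5% FBS and 2 mM L-glutamine, seeded at 5,000–40,000 cells/well by doubling time. Preincubated 24 h at 37°C, 5% CO2. Compound in DMSO, diluted in medium with gentamicin, then 48 h exposure. Fixed with cold TCA, SRB stained, A515 read. Percent growth vs untreated control, time-zero plate corrected.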

NCI-H522 = assay: Growth inhibition of human NCI-H522 cells assessed as cell growth at 10^-5 M after 48 hrs by sulforhodamine B assay relative to control; assay type: functional; conditions: NCI-H522, 48 h, read-out: Activity; outline: as §1
NCI-H460 = assay: Growth inhibition of human NCI-H460 cells assessed as cell growth at 10^-5 M after 48 hrs by sulforhodamine B assay relative to control; assay type: functional; conditions: NCI-H460, 48 h, read-out: Activity; outline: as §1
A498 = assay: Growth inhibition of human A498 cells assessed as cell growth at 10^-5 M after 48 hrs by sulforhodamine B assay relative to control; assay type: functional; conditions: A498, 48 h, read-out: Activity; outline: as §1
[1] = Growth inhibition of human Hs 578T cells assessed as cell growth at 10^-5 M after 48 hrs by sulforhodamine B assay relative to control; assay type: functional; conditions: read-out: Activity; outline: as §1
U-251 = assay: Growth inhibition of human U251 cells assessed as cell growth at 10^-5 M after 48 hrs by sulforhodamine B assay relative to control; assay type: functional; conditions: U-251, 48 h, read-out: Activity; outline: as §2
HL-60(TB) = assay: Growth inhibition of human HL-60(TB) cells assessed as cell growth at 10^-5 M after 48 hrs by sulforhodamine B assay relative to control; assay type: functional; conditions: HL-60, 48 h, read-out: Activity
Outline: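 NCI-60 one-dose screen at 10^-5 M. Cells were grown in RPMI 1640 with 5% FBS and 2 mM L-glutamine and plated at 5,000–40,000 cells/well. They were preincubated 24 h at 37°C under 5% CO2, then exposed for 48 h. Suspension cells were fixed with 80% TCA (16% final) and stained with 0.4% SRB, read at 515 nm. Percent growth is versus untreated control, corrected for time-zero.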

HCT-15 = assay: Growth inhibition of human HCT15 cells assessed as cell growth at 10^-5 M after 48 hrs by sulforhodamine B assay relative to control; assay type: functional; conditions: HCT-15, 48 h, read-out: Activity; outline: as §1
SNB-19 = assay: Growth inhibition of human SNB19 cells assessed as cell growth at 10^-5 M after 48 hrs by sulforhodamine B assay relative to control; assay type: functional; conditions: SNB-19, 48 h, read-out: Activity; outline: as §1
MDA-MB-231 = assay: Growth inhibition of human MDA-MB-231 cells assessed as cell growth at 10^-5 M after 48 hrs by sulforhodamine B assay relative to control; assay type: functional; conditions: MDA-MB-231, 48 h, read-out: Activity; outline: as §1
786-0 = assay: Growth inhibition of human 786-0 cells assessed as cell growth at 10^-5 M after 48 hrs by sulforhodamine B assay relative to control; assay type: functional; conditions: 786-0, 48 h, read-out: Activity; outline: as §1
BT-549 = assay: Growth inhibition of human BT549 cells assessed as cell growth at 10^-5 M after 48 hrs by sulforhodamine B assay relative to control; assay type: functional; conditions: BT-549, 48 h, read-out: Activity; outline: as §1
SK-MEL-2 = assay: Growth inhibition of human SK-MEL-2 cells assessed as cell growth at 10^-5 M after 48 hrs by sulforhodamine B assay relative to control; assay type: functional; conditions: SK-MEL-2, 48 h, read-out: Activity; outline: as §1
HCT-116 = assay: Growth inhibition of human HCT116 cells assessed as cell growth at 10^-5 M after 48 hrs by sulforhodamine B assay relative to control; assay type: functional; conditions: HCT-116, 48 h, read-out: Activity; outline: as §1
[2] = target: Epidermal growth factor receptor (Homo sapiens, UniProt P00533); assay: Inhibition of human EGFR
Sequence of Epidermal growth factor receptor (P00533 whole entry): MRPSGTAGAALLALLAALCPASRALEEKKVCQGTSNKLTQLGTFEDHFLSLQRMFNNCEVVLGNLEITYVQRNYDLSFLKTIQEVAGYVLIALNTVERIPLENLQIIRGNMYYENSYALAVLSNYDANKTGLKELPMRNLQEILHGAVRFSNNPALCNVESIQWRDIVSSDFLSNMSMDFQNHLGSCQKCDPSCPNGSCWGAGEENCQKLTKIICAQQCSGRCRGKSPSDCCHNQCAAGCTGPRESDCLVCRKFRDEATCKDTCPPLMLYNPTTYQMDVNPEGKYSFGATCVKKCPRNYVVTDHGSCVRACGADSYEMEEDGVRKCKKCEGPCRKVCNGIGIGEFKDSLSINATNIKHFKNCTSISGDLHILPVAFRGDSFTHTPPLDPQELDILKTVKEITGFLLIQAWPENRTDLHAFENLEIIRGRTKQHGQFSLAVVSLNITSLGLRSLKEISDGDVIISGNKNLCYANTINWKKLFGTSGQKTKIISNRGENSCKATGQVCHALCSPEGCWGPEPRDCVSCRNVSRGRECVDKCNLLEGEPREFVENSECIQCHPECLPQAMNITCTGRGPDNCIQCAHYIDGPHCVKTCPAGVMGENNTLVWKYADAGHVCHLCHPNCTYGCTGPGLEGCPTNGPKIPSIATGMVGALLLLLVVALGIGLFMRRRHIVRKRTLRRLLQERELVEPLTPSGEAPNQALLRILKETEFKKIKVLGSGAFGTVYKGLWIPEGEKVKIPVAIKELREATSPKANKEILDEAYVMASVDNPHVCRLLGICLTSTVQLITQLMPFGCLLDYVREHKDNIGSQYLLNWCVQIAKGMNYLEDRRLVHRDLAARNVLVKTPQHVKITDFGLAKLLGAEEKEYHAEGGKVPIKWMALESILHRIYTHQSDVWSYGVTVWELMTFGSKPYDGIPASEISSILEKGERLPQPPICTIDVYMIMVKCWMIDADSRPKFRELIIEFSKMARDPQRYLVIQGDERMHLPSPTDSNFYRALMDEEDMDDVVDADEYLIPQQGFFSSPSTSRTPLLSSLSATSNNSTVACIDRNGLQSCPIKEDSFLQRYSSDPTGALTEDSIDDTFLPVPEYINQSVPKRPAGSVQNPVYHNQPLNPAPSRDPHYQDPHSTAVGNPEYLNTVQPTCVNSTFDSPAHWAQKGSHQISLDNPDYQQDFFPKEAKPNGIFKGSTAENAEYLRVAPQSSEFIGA

A549 = assay: Growth inhibition of human A549 cells assessed as cell growth at 10^-5 M after 48 hrs by sulforhodamine B assay relative to control; assay type: functional; conditions: A549, 48 h, read-out: Activity; outline: as §1
RPMI-8226 = assay: Growth inhibition of human RPMI8226 cells assessed as cell growth at 10^-5 M after 48 hrs by sulforhodamine B assay relative to control; assay type: functional; conditions: RPMI-8226, 48 h, read-out: Activity; outline: as §1
LOX IMVI = assay: Growth inhibition of human LOXIMVI cells assessed as cell growth at 10^-5 M after 48 hrs by sulforhodamine B assay relative to control; assay type: functional; conditions: read-out: Activity; outline: as §1
SR = assay: Growth inhibition of human SR cells assessed as cell growth at 10^-5 M after 48 hrs by sulforhodamine B assay relative to control; assay type: functional; conditions: read-out: Activity; outline: as §2
COLO 205 = assay: Growth inhibition of human COLO205 cells assessed as cell growth at 10^-5 M after 48 hrs by sulforhodamine B assay relative to control; assay type: functional; conditions: COLO 205, 48 h, read-out: Activity; outline: as §1
CCRF-CEM = assay: Growth inhibition of human CCRF-CEM cells assessed as cell growth at 10^-5 M after 48 hrs by sulforhodamine B assay relative to control; assay type: functional; conditions: read-out: Activity; outline: as §1

| SMILES | growth at 10 µM (RXF 393) [%] | growth at 10 µM (SF-539) [%] | growth at 10 µM (IGROV-1) [%] | growth at 10 µM (SK-MEL-5) [%] | growth at 10 µM (SK-MEL-28) [%] | growth at 10 µM (UACC-62) [%] | growth at 10 µM (NCI-H522) [%] | growth at 10 µM (NCI-H460) [%] | growth at 10 µM (A498) [%] | growth at 10 µM [1] [%] | growth at 10 µM (U-251) [%] | growth at 10 µM (HL-60(TB)) [%] | growth at 10 µM (HCT-15) [%] | growth at 10 µM (SNB-19) [%] | growth at 10 µM (MDA-MB-231) [%] | growth at 10 µM (786-0) [%] | growth at 10 µM (BT-549) [%] | growth at 10 µM (SK-MEL-2) [%] | growth at 10 µM (HCT-116) [%] | Ki [2] [µM] | other results |
| --- | --- | --- | --- | --- | --- | --- | --- | --- | --- | --- | --- | --- | --- | --- | --- | --- | --- | --- | --- | --- | --- |
| CC(=O)N1CCN(C(=O)Cn2c(-c3ccccc3)csc2=N)CC1 | 86.3 | 91.6 | 95.6 | 90.2 | 101 | 89.6 | 81.3 | 110 | 100 | 110 | 96.9 | 111 | 94.5 | 103 | 95.4 | 103 | 98 | 108 | 96.1 | 16.8 | growth at 10 µM (A549): 96%; growth at 10 µM (RPMI-8226): 97.3%; growth at 10 µM (LOX IMVI): 94.3%; growth at 10 µM (SR): 88.7%; growth at 10 µM (COLO 205): 99.8%; growth at 10 µM (CCRF-CEM): 103% |
| Cc1ccc(-c2csc(=N)n2CC(=O)N2CCN(C)CC2)cc1 | 93.1 | 101 | 111 | 87.2 | 97.5 | 72.6 | 80.6 | 102 | 80.2 | 101 | 83.9 | 109 | 91.6 | 99.8 | 83.4 | 101 | 115 | 108 | 104 | 27.4 | growth at 10 µM (A549): 86.8%; growth at 10 µM (RPMI-8226): 83.5%; growth at 10 µM (LOX IMVI): 89.1%; growth at 10 µM (SR): 86.5%; growth at 10 µM (COLO 205): 106%; growth at 10 µM (CCRF-CEM): 87.1% |
| CN1CCN(C(=O)Cn2c(-c3ccccc3)csc2=N)CC1 | 97.3 | 98.7 | 93.2 | 88.2 | 100 | 85.9 | 82.3 | 99.1 | 92.6 | 88.2 | 88.2 | 100 | 87.6 | 93.7 | 78.8 | 101 | 92.6 | 118 | 91.6 | 41.6 | growth at 10 µM (A549): 92%; growth at 10 µM (RPMI-8226): 92.5%; growth at 10 µM (LOX IMVI): 87.3%; growth at 10 µM (SR): 74.1%; growth at 10 µM (COLO 205): 103%; growth at 10 µM (CCRF-CEM): 97.6% |
| CN1CCN(C(=O)Cn2c(-c3ccc(Cl)cc3)csc2=N)CC1 | 108 | 100 | 93.1 | 100 | 107 | 90.2 | 86.7 | 101 | 80 | 106 | 91.2 | 102 | 93.1 | 92.7 | 103 | 97 | 104 | 102 | 94.4 | 15.6 | growth at 10 µM (A549): 90.1%; growth at 10 µM (RPMI-8226): 79.1%; growth at 10 µM (LOX IMVI): 96.8%; growth at 10 µM (SR): 78.5%; growth at 10 µM (COLO 205): 101%; growth at 10 µM (CCRF-CEM): 89.1% |
| N=c1scc(-c2ccc(Cl)cc2)n1CC(=O)N1CCOCC1 | 110 | 95.8 | 90.4 | 96.5 | 97.1 | 83.2 | 79.5 | 99.3 | 75.5 | 105 | 88.3 | 96.6 | 89.9 | 91.2 | 97.5 | 95.5 | 95.5 | 107 | 87.4 | 6.64 | growth at 10 µM (A549): 84.6%; growth at 10 µM (RPMI-8226): 78.7%; growth at 10 µM (LOX IMVI): 97.9%; growth at 10 µM (SR): 72.7%; growth at 10 µM (COLO 205): 101%; growth at 10 µM (CCRF-CEM): 91.3% |
| CC(=O)N1CCN(C(=O)Cn2c(-c3ccc(C)cc3)csc2=N)CC1 | 94.8 | 99.9 | 103 | 92.1 | 98.9 | 74.2 | 76.9 | 103 | 80.6 | 105 | 85 | 108 | 90.6 | 100 | 75.3 | 98.8 | 104 | 113 | 85.9 | 6.09 | growth at 10 µM (A549): 83.4%; growth at 10 µM (RPMI-8226): 82.3%; growth at 10 µM (LOX IMVI): 85.5%; growth at 10 µM (SR): 81.3%; growth at 10 µM (COLO 205): 106%; growth at 10 µM (CCRF-CEM): 88.2% |
| N=c1scc(-c2ccc(Cl)cc2)n1CC(=O)N1CCN(c2ccccc2)CC1 | 98.8 | 100 | 101 | 91.9 | 98.6 | 98.1 | 76.9 | 101 | 84.9 | 106 | 89.6 | 89.8 | 96.8 | 100 | 114 | 97.9 | 102 | 79 | 101 | 5.82 | growth at 10 µM (A549): 84.8%; growth at 10 µM (RPMI-8226): 83.4%; growth at 10 µM (LOX IMVI): 103%; growth at 10 µM (SR): 88%; growth at 10 µM (COLO 205): 105%; growth at 10 µM (CCRF-CEM): 96.2% |
